Reference: article PMC10546156 (Journal for Immunotherapy of Cancer, 2023)

test system: HLA-typed donor PBMC, CD8 T cells; test: Immunogenicity assessment: tetramer/dextramer staining of donor T cells; type: cell-based, human; conditions: two C*07:01 healthy donor buffy coats, prior to or after sequential dextramer enrichment
Method in brief: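 Dextramers were assembled from UV-exchange MHC monomers. 1–3×10^8 PBMC were treated with 50 nM dasatinib plus FcR block (30 min, 37°C), then with 10 µg/mL dextramer pool (1 h, 4°C), and bead-enriched sequentially over two columns. Enriched cells were either surface-stained for flow cytometry with the whole sample acquired, or expanded 10–14 days (irradiated allogeneic feeders, anti-CD3/28, IL-2 300 IU/mL, IL-7/IL-15 5 ng/mL) before re-enrichment.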

| Substance | C*07:01 PP-CTL responses by dextramer pool |
| --- | --- |
| _KRAS(ph)FAKSV_ [pWNK] | could not detect responses |
| _RRPS(ph)LLSEF_ [pNCOR] | could not detect responses |
| _RRYS(ph)DPPTY_ [pMYO9B] | could not detect responses |
| _FRRS(ph)PTKSSL_ [pRBM14] | could not detect responses |
| _HRYS(ph)TPHAF_ [pRAF1] | could not detect responses |
| _RRFS(ph)GTAVY_ [pZNF518A] | could not detect responses |
| _KRAS(ph)GQAFEL_ [pSTMN] | could not detect responses |
